≈ marks a conversion by molar mass, not a printed value.

One assay has as its system Escherichia coli. In words: Antibacterial activity against Escherichia coli MTCC 1652 after 24 hrs by agar well diffusion method. The assay is classed as functional. Conditions: MTCC 1652, 24 h. The procedure, abridged:
(§1)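 MIC by modified agar well diffusion. Two-fold serial dilutions (DMSO stock diluted in sterile distilled water), range 256 to 0.5, placed in wells in triplicate. Agar was pre-seeded with 100 standardized inoculum at 10⁶ cfu/mL. Incubated aerobically at 37 °C for 24 h. MIC taken as lowest concentration giving a clear zone, i.e. complete growth inhibition.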
Background: A growth-free zone around the sample is the usual read-out of agar diffusion tests.
Usually MIC stands for the least concentration at which growth counts as inhibited. Low readings indicate a more susceptible organism, high ones a less susceptible organism. `Cc1cccc2c1CC1Sc3nncn3N=C21` (stereo unspecified) had an MIC of 32 µg/mL (≈ 132 µM).
`Cc1cccc2c3nn4c(-c5ccccc5)nnc4sc-3cc12` had an MIC of 128 µg/mL (≈ 405 µM).
`Cc1cccc2c3nn4c(C)nnc4sc-3cc12` gave an MIC of 64 µg/mL (≈ 252 µM).
Still for that read-out and setting: as for `CCc1nnc2sc3cc4c(C)cccc4c-3nn12`, the figure is 64 µg/mL (≈ 238 µM).
`Cc1cccc2c1CC1Sc3nnc(C(C)C)n3N=C21` (stereo unspecified) showed an MIC of 32 µg/mL (≈ 113 µM).
Take `c1ccc(-c2nnc3n2N=C2c4ccccc4CC2S3)cc1` (stereo unspecified): it took 64 µg/mL (≈ 210 µM) to inhibit growth (MIC).

A further assay relates to Pseudomonas aeruginosa. The experiment in a line: Antibacterial activity against Pseudomonas aeruginosa MTCC 741 at 2 mg/ml after 24 hrs by agar well diffusion method. The assay is classed as functional. Conditions: MTCC 741, 24 h, read-out: DIZ. The procedure, abridged: (§2)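 Cultures adjusted to 0.5 McFarland and left 15 min on agar for adsorption. 8 mm wells bored and loaded with compound at 2.0 mg/mL in DMSO. Incubated 37 °C for 24 h. Growth-inhibition zone diameter (mm) read with a zone scale and reported as the average. DMSO served as negative control and ciprofloxacin as positive control.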
Consider `Cc1cccc2c1CC1Sc3nncn3N=C21` (stereo unspecified), for which the zone of inhibition at 2000 µg/mL stood at 20.3 mm.
Take `Cc1cccc2c3nn4c(-c5ccccc5)nnc4sc-3cc12`: the zone of inhibition at 2000 µg/mL worked out at 15.3 mm.
The same measure, in the same setting: as for `Cc1cccc2c3nn4c(C)nnc4sc-3cc12`, the figure is 15.6 mm.
Take `CCc1nnc2sc3cc4c(C)cccc4c-3nn12`: the zone of inhibition at 2000 µg/mL stood at 17.3 mm.
With `Cc1cccc2c1CC1Sc3nnc(C(C)C)n3N=C21` (stereo unspecified), the zone of inhibition at 2000 µg/mL came out at 20.3 mm.
Same read-out and setting: as for `c1ccc(-c2nnc3n2N=C2c4ccccc4CC2S3)cc1` (stereo unspecified), the figure is 14.6 mm.

A further assay has as its system Staphylococcus aureus. The experiment in a line: Antibacterial activity against Staphylococcus aureus MTCC 96 at 2 mg/ml after 24 hrs by agar well diffusion method. It is filed as functional. Conditions: MTCC 96, 24 h, read-out: DIZ. The procedure, abridged: as §2
With `Cc1cccc2c1CC1Sc3nncn3N=C21` (stereo unspecified), the zone of inhibition at 2000 µg/mL turned out to be 26.3 mm.
Regarding `Cc1cccc2c3nn4c(-c5ccccc5)nnc4sc-3cc12`, the zone of inhibition at 2000 µg/mL was found to be 18.6 mm.
Same read-out and setting: next, `Cc1cccc2c3nn4c(C)nnc4sc-3cc12`: 20.3 mm; `CCc1nnc2sc3cc4c(C)cccc4c-3nn12`: 21.6 mm; `Cc1cccc2c1CC1Sc3nnc(C(C)C)n3N=C21` (stereo unspecified): 28.6 mm.
On to `c1ccc(-c2nnc3n2N=C2c4ccccc4CC2S3)cc1` (stereo unspecified), for which the zone of inhibition at 2000 µg/mL is 20.6 mm.

The test system of another assay is Aspergillus flavus. The experiment in a line: Antifungal activity against Aspergillus flavus assessed as inhibition of mycelial growth at 4 mg/ml after 7 days. It is filed as functional. As to conditions: 168 h, read-out: GI. The method in brief: (§3)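 Poisoned food method. Molds grown on Sabouraud dextrose agar at 25 °C for 7 days to provide inocula. Molten SDA (45 °C) dosed with compound at 4.0 mg/mL in DMSO, then solidified. 8 mm fungal plugs from colony margins placed centrally. Incubated 25 °C for 7 days, in triplicate. % mycelial growth inhibition calculated from colony diameters versus DMSO control. Fluconazole served as positive control.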
As to `Cc1cccc2c1CC1Sc3nncn3N=C21` (stereo unspecified), the inhibition of growth at 4000 µg/mL worked out at 65.5%.
Same read-out and setting: as for `Cc1cccc2c3nn4c(-c5ccccc5)nnc4sc-3cc12`, the figure is 51.1%; as for `Cc1cccc2c3nn4c(C)nnc4sc-3cc12`, 50%; as for `CCc1nnc2sc3cc4c(C)cccc4c-3nn12`, 62.5%.
Same read-out and setting: next, `Cc1cccc2c1CC1Sc3nnc(C(C)C)n3N=C21` (stereo unspecified): 61.1%; `c1ccc(-c2nnc3n2N=C2c4ccccc4CC2S3)cc1` (stereo unspecified): 48.8%.

For the next assay, the system named is Bacillus subtilis. In words: Antibacterial activity against Bacillus subtilis MTCC 121 after 24 hrs by agar well diffusion method. The assay is classed as functional. Conditions: MTCC 121, 24 h. The procedure, abridged:
as §1
The molecule `Cc1cccc2c1CC1Sc3nncn3N=C21` (stereo unspecified) displayed an MIC of 2 µg/mL (≈ 8.25 µM).
Same read-out and setting: as for `Cc1cccc2c3nn4c(-c5ccccc5)nnc4sc-3cc12`, the figure is 32 µg/mL (≈ 101 µM).
Same read-out and setting: next, `Cc1cccc2c3nn4c(C)nnc4sc-3cc12`: 64 µg/mL (≈ 252 µM); `CCc1nnc2sc3cc4c(C)cccc4c-3nn12`: 32 µg/mL (≈ 119 µM); `Cc1cccc2c1CC1Sc3nnc(C(C)C)n3N=C21` (stereo unspecified): 8 µg/mL (≈ 28.1 µM).
Same read-out and setting: next, `c1ccc(-c2nnc3n2N=C2c4ccccc4CC2S3)cc1` (stereo unspecified): 128 µg/mL (≈ 421 µM).

A further assay deals with Staphylococcus aureus. The experiment in a line: Antibacterial activity against Staphylococcus aureus MTCC 96 after 24 hrs by agar well diffusion method. The assay is classed as functional. As to conditions: MTCC 96, 24 h. The procedure, abridged: as §1
With `Cc1cccc2c1CC1Sc3nncn3N=C21` (stereo unspecified), the lowest concentration to inhibit growth (MIC) was 8 µg/mL (≈ 33 µM).
Still for that read-out and setting: as for `Cc1cccc2c3nn4c(-c5ccccc5)nnc4sc-3cc12`, the figure is 64 µg/mL (≈ 202 µM); as for `Cc1cccc2c3nn4c(C)nnc4sc-3cc12`, 64 µg/mL (≈ 252 µM); as for `CCc1nnc2sc3cc4c(C)cccc4c-3nn12`, 32 µg/mL (≈ 119 µM).
The same measure, in the same setting: as for `Cc1cccc2c1CC1Sc3nnc(C(C)C)n3N=C21` (stereo unspecified), the figure is 4 µg/mL (≈ 14.1 µM).
Still for that read-out and setting: next, `c1ccc(-c2nnc3n2N=C2c4ccccc4CC2S3)cc1` (stereo unspecified): 64 µg/mL (≈ 210 µM).

The test system of the next assay is Pseudomonas aeruginosa. The experiment in a line: Antibacterial activity against Pseudomonas aeruginosa MTCC 741 after 24 hrs by agar well diffusion method. The assay is classed as functional. As to conditions: MTCC 741, 24 h. The method in brief:
as §1
`Cc1cccc2c1CC1Sc3nncn3N=C21` (stereo unspecified): the MIC was 32 µg/mL (≈ 132 µM).
Turning to `Cc1cccc2c3nn4c(-c5ccccc5)nnc4sc-3cc12`, the MIC turned out to be 128 µg/mL (≈ 405 µM).
Still for that read-out and setting: next, `Cc1cccc2c3nn4c(C)nnc4sc-3cc12`: 128 µg/mL (≈ 503 µM); `CCc1nnc2sc3cc4c(C)cccc4c-3nn12`: 64 µg/mL (≈ 238 µM).
Still for that read-out and setting: next, `Cc1cccc2c1CC1Sc3nnc(C(C)C)n3N=C21` (stereo unspecified): 32 µg/mL (≈ 113 µM); `c1ccc(-c2nnc3n2N=C2c4ccccc4CC2S3)cc1` (stereo unspecified): 256 µg/mL (≈ 841 µM).

The subject of another assay is Aspergillus niger. In words: Antifungal activity against Aspergillus niger assessed as inhibition of mycelial growth at 4 mg/ml after 7 days. It is filed as functional. As to conditions: 168 h, read-out: GI. The method in brief:
as §3
As to `Cc1cccc2c1CC1Sc3nncn3N=C21` (stereo unspecified), the inhibition of growth at 4000 µg/mL was 63.3%.
Still for that read-out and setting: as for `Cc1cccc2c3nn4c(-c5ccccc5)nnc4sc-3cc12`, the figure is 55.5%.
Consider `Cc1cccc2c3nn4c(C)nnc4sc-3cc12`, for which the inhibition of growth at 4000 µg/mL is 53.3%.
Take `CCc1nnc2sc3cc4c(C)cccc4c-3nn12`: the inhibition of growth at 4000 µg/mL was determined as 65.5%.
As for `Cc1cccc2c1CC1Sc3nnc(C(C)C)n3N=C21` (stereo unspecified), the inhibition of growth at 4000 µg/mL was 63.3%.
On the same count and under the same terms, as for `c1ccc(-c2nnc3n2N=C2c4ccccc4CC2S3)cc1` (stereo unspecified), the figure is 51.1%.

The test system of a further assay is Escherichia coli. In words: Antibacterial activity against Escherichia coli MTCC 1652 at 2 mg/ml after 24 hrs by agar well diffusion method. It is filed as functional. As to conditions: MTCC 1652, 24 h, read-out: DIZ. The procedure, abridged:
as §2
Turning to `Cc1cccc2c1CC1Sc3nncn3N=C21` (stereo unspecified), the zone of inhibition at 2000 µg/mL was 22.3 mm.
Same read-out and setting: as for `Cc1cccc2c3nn4c(-c5ccccc5)nnc4sc-3cc12`, the figure is 15.6 mm; as for `Cc1cccc2c3nn4c(C)nnc4sc-3cc12`, 18.6 mm; as for `CCc1nnc2sc3cc4c(C)cccc4c-3nn12`, 19.3 mm.
Regarding `Cc1cccc2c1CC1Sc3nnc(C(C)C)n3N=C21` (stereo unspecified), the zone of inhibition at 2000 µg/mL came out at 21.6 mm.
Same read-out and setting: as for `c1ccc(-c2nnc3n2N=C2c4ccccc4CC2S3)cc1` (stereo unspecified), the figure is 18.3 mm.

Another assay has as its system Penicillium sp. In words: Antifungal activity against Penicillium sp. assessed as inhibition of mycelial growth at 4 mg/ml after 7 days. Conditions: 168 h, read-out: GI. It is filed as functional. The method in brief: as §3
As to `Cc1cccc2c1CC1Sc3nncn3N=C21` (stereo unspecified), the inhibition of growth at 4000 µg/mL turned out to be 62.5%.
The same measure, in the same setting: as for `Cc1cccc2c3nn4c(-c5ccccc5)nnc4sc-3cc12`, the figure is 48.8%; as for `Cc1cccc2c3nn4c(C)nnc4sc-3cc12`, 51.1%; as for `CCc1nnc2sc3cc4c(C)cccc4c-3nn12`, 63.3%.
As to `Cc1cccc2c1CC1Sc3nnc(C(C)C)n3N=C21` (stereo unspecified), the inhibition of growth at 4000 µg/mL stood at 65.5%.
Still for that read-out and setting: as for `c1ccc(-c2nnc3n2N=C2c4ccccc4CC2S3)cc1` (stereo unspecified), the figure is 50%.

A further assay concerns Bacillus subtilis. The experiment in a line: Antibacterial activity against Bacillus subtilis MTCC 121 at 2 mg/ml after 24 hrs by agar well diffusion method. It is filed as functional. As to conditions: MTCC 121, 24 h, read-out: DIZ. The method in brief:
as §2
`Cc1cccc2c1CC1Sc3nncn3N=C21` (stereo unspecified): the zone of inhibition at 2000 µg/mL was 30.6 mm.
Same read-out and setting: next, `Cc1cccc2c3nn4c(-c5ccccc5)nnc4sc-3cc12`: 22.6 mm; `Cc1cccc2c3nn4c(C)nnc4sc-3cc12`: 18.6 mm.
Still for that read-out and setting: as for `CCc1nnc2sc3cc4c(C)cccc4c-3nn12`, the figure is 23 mm.
On to `Cc1cccc2c1CC1Sc3nnc(C(C)C)n3N=C21` (stereo unspecified), for which the zone of inhibition at 2000 µg/mL amounted to 27 mm.
Turning to `c1ccc(-c2nnc3n2N=C2c4ccccc4CC2S3)cc1` (stereo unspecified), the zone of inhibition at 2000 µg/mL came out at 16.3 mm.

The record behind these values is ChEMBL document CHEMBL1828500, “Synthesis and biological evaluation of dihydroindeno and indeno [1,2-e] [1,2,4]triazolo [3,4-b] [1,3,4]thiadiazines as antimicrobial agents” (2011).
